Results published in ChEMBL document CHEMBL1129498, “Azole endothelin antagonists. 2. Structure-activity studies” (J Med Chem, 1996).

How the values were obtained:
[1] = target: T1, Endothelin receptor type B (Sus scrofa, UniProt P35463); assay: Inhibitory activity was evaluated against ET- B Binding to Endothelin B receptor from porcine cerebellar membranes
T1 sequence (P35463 whole entry): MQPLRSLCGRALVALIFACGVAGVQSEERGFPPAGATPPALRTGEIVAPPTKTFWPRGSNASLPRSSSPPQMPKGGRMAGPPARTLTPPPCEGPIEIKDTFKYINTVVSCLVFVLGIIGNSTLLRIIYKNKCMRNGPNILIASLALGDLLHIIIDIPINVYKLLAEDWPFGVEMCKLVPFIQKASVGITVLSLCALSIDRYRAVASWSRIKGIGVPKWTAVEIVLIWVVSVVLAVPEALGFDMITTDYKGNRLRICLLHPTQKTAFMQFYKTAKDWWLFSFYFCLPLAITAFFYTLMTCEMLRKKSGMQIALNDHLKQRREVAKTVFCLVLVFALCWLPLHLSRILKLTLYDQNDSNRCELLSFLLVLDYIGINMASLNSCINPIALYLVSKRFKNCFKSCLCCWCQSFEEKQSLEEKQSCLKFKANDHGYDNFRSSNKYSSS

[2] = target: T2, Endothelin-1 receptor (Rattus norvegicus, UniProt P26684); assay: Inhibitory activity was evaluated against ET- A Binding to Endothelin A receptor in MMQ cell homogenates; format: cell-free
T2 sequence (P26684 whole entry): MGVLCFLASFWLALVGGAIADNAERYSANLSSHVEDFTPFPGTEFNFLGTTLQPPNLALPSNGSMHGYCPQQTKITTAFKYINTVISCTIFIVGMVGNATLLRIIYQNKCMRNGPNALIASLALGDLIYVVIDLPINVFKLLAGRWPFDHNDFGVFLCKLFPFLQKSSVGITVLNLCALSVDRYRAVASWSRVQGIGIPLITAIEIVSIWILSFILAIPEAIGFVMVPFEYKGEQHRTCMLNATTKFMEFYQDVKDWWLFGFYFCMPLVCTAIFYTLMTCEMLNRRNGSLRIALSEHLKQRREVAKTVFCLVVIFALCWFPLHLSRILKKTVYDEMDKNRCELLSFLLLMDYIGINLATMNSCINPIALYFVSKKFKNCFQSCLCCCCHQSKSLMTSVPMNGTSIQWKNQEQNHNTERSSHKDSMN

[3] = test system: MMQ; assay: Inhibitory activity was evaluated by measuring the PI hydrolysis in MMQ cell line; format: functional, cell-based, Rattus norvegicus; conditions: Rattus norvegicus, MMQ
Summary of the method: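 MMQ cells (0.4 × 10⁶ cells/mL) labeled 16 h with 10 µCi/mL [³H]myoinositol in RPMI, PBS-washed, then held 60 min in buffer A with protease inhibitors and 10 mM LiCl. Compound pre-incubated 5 min, then 1 nM ET-1 challenge for 30 min at 37 °C, stopped with chloroform-methanol. Total inositol phosphates extracted and taken from the aqueous phase by AG1-X8 anion-exchange batch chromatography.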

| SMILES | IC50 [1] | IC50 [2] | IC50 [3] |
| --- | --- | --- | --- |
| Cc1oc([C@@H](Cc2c[nH]c3ccccc23)NC(=O)[C@H](CC(C)C)NC(=O)N2CCCCCC2)nc1C(=O)NO | > 100 µM | 2900 nM |  |
| CCN(CC)C(=O)N[C@@H](CC(C)C)C(=O)N[C@H](Cc1c[nH]c2ccccc12)c1nc(C(=O)O)c(C)o1 | > 100 µM | 3000 nM |  |
| Cc1[nH]c([C@@H](Cc2cn(C)c3ccccc23)NC(=O)[C@H](CC(C)C)NC(=O)NC2CCCCC2C)nc1C(=O)O (some centres not stated) | 13 µM | 18 nM |  |
| Cc1[nH]c([C@@H](Cc2cn(C)c3ccccc23)NC(=O)[C@H](CC(C)C)NC(=O)Nc2ccccc2)nc1C(=O)O | 37 µM | 7.6 nM | 1.3 nM |
| Cc1oc([C@@H](Cc2c[nH]c3ccccc23)NC(=O)[C@H](CC(C)C)NC(=O)N2CCCCCC2)nc1C(=O)O | > 100 µM |  | 4500 nM |
| Cc1oc([C@@H](Cc2cn(C)c3ccccc23)NC(=O)[C@H](CC(C)C)NC(=O)NC2CCCC(C)C2)nc1C(=O)O (some centres not stated) | > 100 µM | 960 nM |  |
| Cc1[nH]c([C@@H](Cc2cn(C)c3ccccc23)NC(=O)[C@H](CC(C)C)NC(=O)NC2CCCC(C)C2)nc1C(=O)O (some centres not stated) | 22 µM | 26 nM | 8.6 nM |
| Cc1oc([C@@H](Cc2cn(C)c3ccccc23)NC(=O)[C@H](CC(C)C)NC(=O)N2CCCc3ccccc32)nc1C(=O)O | 66 µM | 33 nM | 0.9 nM |
| Cc1oc([C@@H](Cc2cn(C)c3ccccc23)NC(=O)[C@H](CC(C)C)NC(=O)Nc2ccccc2F)nc1C(=O)O | 2.4 µM | 17 nM | 26 nM |
| Cc1oc([C@@H](Cc2cn(C)c3ccccc23)NC(=O)[C@H](CC(C)C)NC(=O)NC2(C)CCCCC2)nc1C(=O)O | 56 µM | 200 nM |  |
| Cc1[nH]c([C@@H](Cc2c[nH]c3ccccc23)NC(=O)[C@H](CC(C)C)NC(=O)NCc2ccccc2)nc1C(=O)O | > 100 µM | 2100 nM |  |
| Cc1oc([C@@H](Cc2cn(C)c3ccccc23)NC(=O)[C@H](CC(C)C)NC(=O)NC2CCCCCC2)nc1C(=O)O | 75 µM | 400 nM |  |
| Cc1oc([C@@H](Cc2cn(C)c3ccccc23)NC(=O)[C@H](CC(C)C)NC(=O)Nc2cccc(F)c2)nc1C(=O)O | 55 µM | 66 nM |  |
| Cc1[nH]c([C@@H](Cc2cn(C)c3ccccc23)NC(=O)[C@H](CC(C)C)NC(=O)NC2CCCC2)nc1C(=O)O | 67 µM | 37 nM | 43 nM |
| Cc1oc([C@@H](Cc2cn(C)c3ccccc23)NC(=O)[C@H](CC(C)C)NC(=O)Nc2ccccn2)nc1C(=O)O | 66 µM | 74 nM |  |
| Cc1oc([C@@H](Cc2cn(C)c3ccccc23)NC(=O)[C@H](CC(C)C)NC(=O)Nc2c(F)c(F)c(F)c(F)c2F)nc1C(=O)O | > 100 µM | 3550 nM |  |
| Cc1oc([C@@H](Cc2c[nH]c3ccccc23)NC(=O)[C@H](CC(C)C)NS(=O)(=O)N2CCCCCC2)nc1C(=O)O | > 100 µM | > 100000 nM |  |
| Cc1oc([C@@H](Cc2c[nH]c3ccccc23)NC(=O)[C@H](CC(C)C)NC(=O)NC2CCCCC2)nc1C(=O)O | > 100 µM |  |  |
| CCOC(=O)c1nc([C@@H](Cc2c[nH]c3ccccc23)NC(=O)[C@H](CC(C)C)NC(=O)N2CCCCCC2)oc1C | 43 µM |  |  |
| Cc1c(C(=O)O)nc([C@@H](Cc2c[nH]c3ccccc23)NC(=O)[C@H](CC(C)C)NC(=O)N2CCCCCC2)n1Cc1ccccc1 | > 100 µM |  |  |
| Cc1oc([C@@H](Cc2cn(C)c3ccccc23)NC(=O)[C@H](CC(C)C)NC(=O)NC2CCCc3ccccc32)nc1C(=O)O (some centres not stated) | 48 µM | 230 nM |  |
| Cc1oc([C@@H](Cc2cn(C)c3ccccc23)NC(=O)[C@H](CC(C)C)NC(=O)NC2CCCCC2)nc1C(=O)O | > 100 µM | 220 nM |  |
| Cc1oc([C@@H](Cc2cn(C)c3ccccc23)NC(=O)[C@H](CC(C)C)NC(=O)Nc2ccc(F)cc2)nc1C(=O)O | > 100 µM | 1900 nM |  |
| Cc1oc([C@@H](Cc2cn(C)c3ccccc23)NC(=O)[C@H](CC(C)C)NC(=O)NC2CC3CCC2C3)nc1C(=O)O (stereo in doubt; 15o) | 67 µM | 800 nM |  |
| Cc1oc([C@@H](Cc2cn(C)c3ccccc23)NC(=O)[C@H](CC(C)C)NC(=O)NC2CC3CCC2C3)nc1C(=O)O (stereo in doubt; 15p) | 26 µM | 450 nM |  |
